From article PMC4075068 (Bioorganic & medicinal chemistry letters, 2014)

How the values were obtained:
rat mGlu2 = rat mGlu2 (Rattus norvegicus, UniProt P31421); format: cell-based
How it was run: (§1)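 Kinetic plate-based calcium fluorescence readout in cells expressing mGlu2 or mGlu3. For IC50, the test compound was titrated from 1 nM upward against an EC76 of glutamate at mGlu2 or an EC87 at mGlu3. For mechanism, the test compound was held at several fixed concentrations while glutamate was titrated from 1 nM upward, and shifts in the glutamate curve were assessed. Three independent experiments.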

mGlu3 = mGlu3 (Rattus norvegicus, UniProt P31422); experiment: mGlu family selectivity screen, fold-shift of glutamate response; format: cell-based; settings: 10 μM
Sequence of mGlu3 (P31422 23-879): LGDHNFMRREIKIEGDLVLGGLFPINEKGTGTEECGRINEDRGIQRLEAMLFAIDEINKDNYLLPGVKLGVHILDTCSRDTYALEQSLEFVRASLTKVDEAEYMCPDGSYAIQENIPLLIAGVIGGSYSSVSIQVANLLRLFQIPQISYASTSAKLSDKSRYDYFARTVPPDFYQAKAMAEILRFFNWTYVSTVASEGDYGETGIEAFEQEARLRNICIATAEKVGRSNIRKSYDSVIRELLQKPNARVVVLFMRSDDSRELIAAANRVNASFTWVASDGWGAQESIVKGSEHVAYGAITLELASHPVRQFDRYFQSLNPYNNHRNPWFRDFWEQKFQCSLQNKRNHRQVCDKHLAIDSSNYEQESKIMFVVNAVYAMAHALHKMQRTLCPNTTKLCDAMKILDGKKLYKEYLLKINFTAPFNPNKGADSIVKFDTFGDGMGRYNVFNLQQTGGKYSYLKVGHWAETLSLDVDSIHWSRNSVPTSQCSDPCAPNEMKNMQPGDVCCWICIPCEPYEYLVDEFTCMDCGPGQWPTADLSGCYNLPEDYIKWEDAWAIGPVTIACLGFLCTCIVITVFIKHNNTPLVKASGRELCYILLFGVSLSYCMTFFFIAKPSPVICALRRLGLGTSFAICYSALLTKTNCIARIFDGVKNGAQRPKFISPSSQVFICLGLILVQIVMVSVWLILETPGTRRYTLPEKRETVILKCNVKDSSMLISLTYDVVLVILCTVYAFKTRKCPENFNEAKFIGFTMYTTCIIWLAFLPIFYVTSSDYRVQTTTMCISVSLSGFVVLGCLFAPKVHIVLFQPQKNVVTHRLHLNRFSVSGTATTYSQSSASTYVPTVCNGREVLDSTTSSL

mGlu2 = mGlu2 (Rattus norvegicus, UniProt P31421); experiment: as above; format: cell-based; settings: 10 μM
Sequence of mGlu2 (P31421 19-872): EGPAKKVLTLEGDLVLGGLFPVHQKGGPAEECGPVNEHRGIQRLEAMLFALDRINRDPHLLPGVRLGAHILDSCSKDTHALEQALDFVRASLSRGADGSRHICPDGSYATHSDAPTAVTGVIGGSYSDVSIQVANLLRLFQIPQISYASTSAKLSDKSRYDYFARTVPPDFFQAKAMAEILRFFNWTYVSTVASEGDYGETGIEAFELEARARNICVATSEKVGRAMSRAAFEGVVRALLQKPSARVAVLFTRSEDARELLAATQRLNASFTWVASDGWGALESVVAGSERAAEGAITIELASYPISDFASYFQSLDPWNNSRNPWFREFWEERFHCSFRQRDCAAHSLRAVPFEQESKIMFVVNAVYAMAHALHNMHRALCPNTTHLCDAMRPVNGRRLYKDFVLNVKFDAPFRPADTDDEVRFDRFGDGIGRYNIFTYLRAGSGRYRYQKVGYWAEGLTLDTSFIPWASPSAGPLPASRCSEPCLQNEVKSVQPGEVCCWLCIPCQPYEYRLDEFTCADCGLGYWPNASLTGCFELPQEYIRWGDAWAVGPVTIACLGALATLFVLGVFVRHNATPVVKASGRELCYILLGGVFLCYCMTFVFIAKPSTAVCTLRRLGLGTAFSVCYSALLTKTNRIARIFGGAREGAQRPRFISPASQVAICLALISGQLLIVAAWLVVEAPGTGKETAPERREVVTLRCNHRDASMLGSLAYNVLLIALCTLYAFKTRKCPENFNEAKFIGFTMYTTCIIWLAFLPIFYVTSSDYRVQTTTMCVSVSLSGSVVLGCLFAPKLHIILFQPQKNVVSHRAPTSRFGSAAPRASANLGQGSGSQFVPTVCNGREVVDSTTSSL

[1] = predicted hepatic clearance, rat; format: in vitro ADME
rat mGlu3 = rat mGlu3 (Rattus norvegicus, UniProt P31422); format: cell-based
Sequence of rat mGlu3 (P31422 23-879): as the sequence (P31422 23-879) above
How it was run: as §1

the other mGlus = experiment: mGlu family selectivity screen, fold-shift of glutamate response; format: cell-based; settings: 10 μM
How it was run: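 Fold-shift of glutamate-evoked signaling measured at group I and group III mGlu receptors. Group I receptors read out by calcium response; group III receptors read out by GIRK response.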

[2] = predicted hepatic clearance, human; format: in vitro ADME
tier 1 DMPK panel = format: in vitro ADME; settings: compared with 10b
[3] = fixed concentrations against glutamate 1 nM – 30 μM

Sequence of rat mGlu2 (P31421 19-872): as the sequence (P31421 19-872) above

Row | increase in potency at mGlu2 compared to 7d (rat mGlu2) | mechanism of action at mGlu2 (progressive fold-shift of glutamate response) (rat mGlu2; [3]) | predicted clearance CLhep, rat [1] | increase in potency at mGlu3 compared to 7d (rat mGlu3) | mechanism of action at mGlu3 (progressive fold-shift of glutamate response) (rat mGlu3; [3]) | predicted clearance CLhep, human [2] | DMPK properties (tier 1 DMPK panel) | SMILES | effect on glutamate response at mGlu3 (mGlu3) | effect on glutamate response at mGlu2 (mGlu2) | effect on responses of the other mGlus to glutamate (the other mGlus)
1 | ~3.5 fold | acting as a NAM | 54.7 mL/min/kg | over 2 fold | acting as a NAM | 18.7 mL/min/kg | – | Cn1c(=O)c2ccc(-c3cncnc3)cc2n2nc(-c3ccccc3)cc12 [10b, 4-methyl-2-phenyl-8-(pyrimidin-5-yl)pyrazolo[1,5-a]quinazolin-5(4H)-one] | completely blocked the glutamate response | completely blocked the glutamate response | did not alter the responses
2 | – | – | – | – | – | – | similarly poor DMPK properties | Cn1c(=O)c2ccc(-c3cccnc3)cc2n2nc(-c3ccc(F)cc3)cc12 [7ab] | – | – | –
